# Screening results (PubChem)
# Rows were chosen to be rich in hits. Some 2.3% of all compounds tested hit in one or more screens of this group.
# TRPC6 inhibitor: blocks the mouse TRPC6 cation channel. HEK293-TRPC6, membrane potential dye, ACh-evoked depolarization; active compounds read low. B-score at 10 µM. actives 1.1% (n = 310,000). Q61143;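 active = B-score under library mean minus 3 SD, initial fluorescence not abnormally high, positive integrated signal ratio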;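 note: B-score derived from integrated fluorescence ratio over the kinetic read; more negative B-score means stronger inhibition of depolarization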
# TRPC4 act: TRPC4 (mouse) channel activation; Q9QUQ5; B-score at 10 µM; AID 2237; actives 0.49% (n = 310,000); HEK293 TRPC4beta/mu-opioid, Fluo4 calcium fluorescence; active compounds read high;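 active = B-score above 5 SD of library B-scores, and initial fluorescence ratio not above library mean plus 5 SD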;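 note: positive B-score marks a calcium rise read as TRPC4 activation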
# Target sequence (Q9QUQ5 whole entry, looked up): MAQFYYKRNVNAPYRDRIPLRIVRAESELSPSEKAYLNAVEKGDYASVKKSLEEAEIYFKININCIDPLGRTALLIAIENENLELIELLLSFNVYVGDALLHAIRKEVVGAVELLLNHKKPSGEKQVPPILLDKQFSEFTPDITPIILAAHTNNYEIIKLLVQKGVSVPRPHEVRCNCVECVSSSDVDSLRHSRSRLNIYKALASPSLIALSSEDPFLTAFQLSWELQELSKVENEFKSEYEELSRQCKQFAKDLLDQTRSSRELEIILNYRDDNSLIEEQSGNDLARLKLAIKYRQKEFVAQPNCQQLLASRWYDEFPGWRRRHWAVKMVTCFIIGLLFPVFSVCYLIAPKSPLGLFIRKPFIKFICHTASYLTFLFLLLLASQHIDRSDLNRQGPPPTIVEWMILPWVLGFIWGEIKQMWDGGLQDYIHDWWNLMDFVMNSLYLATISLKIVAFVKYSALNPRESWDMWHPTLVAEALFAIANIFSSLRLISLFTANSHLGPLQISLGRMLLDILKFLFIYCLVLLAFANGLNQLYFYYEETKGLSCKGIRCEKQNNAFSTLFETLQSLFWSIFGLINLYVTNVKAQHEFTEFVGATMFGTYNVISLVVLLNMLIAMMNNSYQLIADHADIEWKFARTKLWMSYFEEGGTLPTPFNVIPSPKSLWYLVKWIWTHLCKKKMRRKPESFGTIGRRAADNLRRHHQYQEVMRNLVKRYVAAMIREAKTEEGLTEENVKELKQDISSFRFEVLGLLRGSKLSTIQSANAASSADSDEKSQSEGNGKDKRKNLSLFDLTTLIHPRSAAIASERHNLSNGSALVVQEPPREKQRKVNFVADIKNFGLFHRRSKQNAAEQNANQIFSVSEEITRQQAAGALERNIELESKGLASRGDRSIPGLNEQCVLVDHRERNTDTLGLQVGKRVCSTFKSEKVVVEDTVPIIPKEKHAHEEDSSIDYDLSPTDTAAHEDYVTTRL
#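 Material: HEK293 stable line with TRPC4beta plus mu-opioid receptor; technique: Fluo4 calcium-sensitive dye fluorescence, kinetic, 1 Hz baseline; timing: Fluo4 dye loading 45 min at room temperature, 110 s recording; controls: assay buffer as low control, maximal DAMGO as high control; read-out: integrated baseline-normalised fluorescence ratio, converted to per-well B score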
# TRPC4 potent: allosterically enhances the mouse TRPC4 cation channel. HEK293 TRPC4beta/mu-opioid, DAMGO EC20, Fluo-4 Ca2+ flux; active compounds read high. actives 0.42% (n = 310,000). Q9QUQ5. B-score at 10 µM;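 active = B-score of calcium response area above 5 SD of library B-scores, with initial fluorescence ratio within 5 SD of library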
# TRPC6 activator: activates the mouse TRPC6 cation channel; B-score at 10 µM; actives 0.13% (n = 310,000); Q61143; HEK293-TRPC6 membrane potential dye fluorescence; active compounds read high; AID 2550;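 active = B-score of the integrated fluorescence ratio above library mean plus 3 SD, and starting fluorescence ratio within library mean plus 5 SD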;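 note: higher score means more depolarization so channel activation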
# TRPC4 block: inhibitors of mouse TRPC4 channel; Q9QUQ5; HEK293 TRPC4beta/mu-opioid, DAMGO-evoked Fluo4 calcium flux; active compounds read low; B-score at 10 µM; actives 0.39% (n = 300,000); AID 2247;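 active = B-score over 3 SD under the library average, no early fluorescence shift, positive overall ratio signal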
#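 material = TRPC4beta/mu-opioid receptor HEK293 cell line | probe or stimulus = sequential submaximal and maximal DAMGO stimulation | compound dosing = one concentration per compound | measured by = Fluo4 Ca2+ flux fluorescence | evaluation = integrated fluorescence ratio relative to baseline, converted to per-well B score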
# TRPC4 spec 2: second check of whether TRPC6 inhibitors also affect mouse TRPC4; shares compounds with TRPC6 inhibitor; HEK293 TRPC4/MOR, membrane potential dye fluorescence; channel activated by saturating DAMGO dose; inhibition, % at 10 µM; actives 42% (n = 920); AID 2776;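 active = compounds whose fluorescence signal differed from control wells by over 3 SD, either direction, in both duplicate plates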
# TRPC4 spec: tests whether TRPC6 inhibitors also affect mouse TRPC4 | actives 61% (n = 920) | activity change, negative = inhibition, % at 10 µM | shares compounds with TRPC6 inhibitor | HEK293 TRPC4/mu-opioid, membrane potential fluorescence;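 active = rise or fall in signal beyond 3 SD of buffer-only wells in both replicate plates, either sign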;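 note: integrated kinetic ratio of fluorescence range over baseline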
# HEK293 MPD ctr 2-1: second check of TRPC6 inhibitor effects in parental HEK293 cells; shares compounds with TRPC6 inhibitor; actives 31% (n = 920); signal change vs control, % at 10 µM; parental HEK293 membrane potential dye fluorescence; maximal acetylcholine challenge after compound addition; AID 2779;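 active = membrane potential signal moving either way by over 3 SD of the maximum-effect control, in both duplicate plates, meaning non-specific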
# HEK293 MPD ctr-1: counter-screen for TRPC6 inhibitors: effect in parental HEK293 cells; membrane potential signal change, % at 10 µM; actives 60% (n = 920); shares compounds with TRPC6 inhibitor; parental HEK293 membrane potential dye fluorescence;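 active = membrane potential signal shifting up or down by more than 3 SD of buffer-only wells, on both duplicate plates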
# HEK293 MPD ctr-2: counter-screen for TRPC6 modulators: effect in parental HEK293 cells | shares compounds with TRPC6 inhibitor | membrane potential dye fluorescence | membrane potential signal change, % at 10 µM | actives 51% (n = 2,400) | AID 488924;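 active = membrane potential signal moves up or down beyond 5 SD from buffer-only wells, on both duplicate plates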
# HEK293 MPD ctr 2-2: parental HEK293 nonspecific activity of TRPC6 modulators, second screen; shares compounds with TRPC6 inhibitor; membrane potential dye fluorescence; after compound, maximal acetylcholine stimulation; inhibition, % at 10 µM; actives 14% (n = 2,400); AID 488926;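 active = membrane potential signal drops by more than 5 SD from the mean control signal, in both duplicate plates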
# TRPC4/MOR mod: selectivity of TRPC6 modulators against mouse TRPC4. shares compounds with TRPC6 inhibitor. HEK293 TRPC4/mu-opioid, membrane potential fluorescence. percent change from control (negative = decrease, positive = increase), % at 10 µM. actives 69% (n = 2,400). AID 488927;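 active = membrane potential signal moved up or down beyond 5 SD of buffer control wells, in both duplicate plates, actives on both sides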
# TRPC4/MOR inh 2: second selectivity test of TRPC6 modulators against mouse TRPC4. shares compounds with TRPC6 inhibitor. HEK293 TRPC4/mu-opioid, membrane potential dye fluorescence; stimulated with maximal-effect DAMGO. inhibition, % at 10 µM. actives 55% (n = 2,400). AID 488928;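 active = drop in membrane potential signal beyond 5 SD of the control wells in both duplicate plates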;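 note: TRPC4 counter screen for TRPC6 hits run under conditions tuned for TRPC6 not TRPC4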
# TRPC6 inh conf: confirmation of mouse TRPC6 inhibitors. shares compounds with TRPC6 inhibitor. HEK293-TRPC6, membrane potential dye, ACh-evoked depolarization. inhibition, % at 10 µM. actives 43% (n = 3,300);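 active = fluorescence ratio falls more than 5 SD below the full-stimulation control mean, in both duplicate runs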;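 note: integrated fluorescence ratio of peak minus minimum over baseline after agonist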
# TRPC6 act conf: mouse TRPC6 activator confirmation; shares compounds with TRPC6 inhibitor; HEK293-TRPC6 membrane potential dye fluorescence, FDSS; activation, % at 10 µM; actives 11% (n = 2,800); AID 488961;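 active = ratio signal rise beyond 5 SD above unstimulated control wells' mean, seen in both duplicate runs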
# Hits are given with their value; n = inactive; x = no result given; + = active, no number.
SMILES,TRPC6 inhibitor,TRPC4 act,TRPC4 potent,TRPC6 activator,TRPC4 block,HEK293 MPD ctr-2,HEK293 MPD ctr 2-2,TRPC4/MOR mod,TRPC4/MOR inh 2,TRPC6 inh conf,TRPC6 act conf,others
Cn1c(O)c(/C=N/NC(=O)c2cc3ccccc3cc2O)c2ccccc21,n,105,33,44,n,+,n,298%,n,n,256%,
CCC1CCCCN1CCCNC(=O)c1ccc2c(c1)N(Cc1c(F)cccc1Cl)C(=O)CS2 (stereo not given),-6.5,n,n,n,n,n,n,-17%,82%,78%,n,
COc1ccc(S(=O)(=O)NC(C)C(=O)Nc2ccc3c(c2)OCO3)cc1OC (stereo not given),n,n,n,n,n,x,x,x,x,x,x,
COc1ccc([N+](=O)[O-])cc1N(CC(=O)NCCC1=CCCCC1)S(C)(=O)=O,n,n,n,n,n,x,x,x,x,x,x,
O=C1CNC(=S)N1Cc1cccc(Cl)c1,-7,n,n,n,n,x,x,x,x,n,n,TRPC4 spec 2=n;TRPC4 spec=-12%;HEK293 MPD ctr 2-1=n;HEK293 MPD ctr-1=n
COc1ccc(S(=O)(=O)Nc2ccccc2-c2nnn(CC(=O)Nc3ccccc3OC)n2)cc1,-5.3,n,n,n,n,n,n,n,n,n,n,
CCC(OCC(O)CN1CCN(CCN2C(=O)c3cccc4cccc(c34)C2=O)CC1)c1ccccc1 (stereo not given),-6.1,n,n,n,n,-90%,n,-29%,77%,60%,n,
Cc1ccc(C)c(-n2c(-c3csc(C)c3C)n[nH]c2=S)c1,n,n,n,n,n,x,x,x,x,x,x,
COc1ccc(-n2cc(CNCc3cnc4ccccn34)c(-c3cccc(F)c3)n2)cc1,n,n,n,n,n,x,x,x,x,x,x,
C=CCc1ccccc1OCC(O)CN1CCN(c2ccccc2F)CC1 (stereo not given),n,n,n,n,n,x,x,x,x,x,x,
COCCOC(=O)C(C#N)c1nc2ccccc2nc1N1CCN(Cc2ccccc2)CC1 (stereo not given),-6.2,n,n,n,n,n,n,n,36%,n,n,
CCC(=O)N1N=C(c2ccc(NS(C)(=O)=O)cc2)CC1c1ccc(N(C)C)cc1 (stereo not given),n,n,n,n,n,x,x,x,x,x,x,
N#C/C(=C\c1c(N2CCC(C(N)=O)CC2)nc2ccccn2c1=O)S(=O)(=O)c1ccc(Cl)cc1,n,n,n,n,n,x,x,x,x,x,x,
CCOC(=O)c1c(C)n(-c2ccccc2)c2ccc(O)c(CN(C)C)c12,-6.5,n,n,n,n,-90%,n,-18%,65%,69%,n,
Cc1ccc(C(=O)c2ccccc2C(=O)OCC(=O)Nc2cccc([N+](=O)[O-])c2)cc1,-6.5,n,n,n,n,n,n,n,n,n,n,
CN1CCN(CC(=O)Nc2c(C(=O)c3ccccc3)oc3ccccc23)CC1,n,n,n,n,n,x,x,x,x,x,x,
O=C(COc1ccc(/C=N/NC(=O)c2ccncc2)cc1)Nc1ccc([N+](=O)[O-])cc1,n,n,n,n,n,x,x,x,x,x,x,
CCOC(=O)c1cnc2c(cnn2C)c1NCCCn1ccnc1,-7.5,n,n,n,n,-352%,115%,-52%,68%,73%,n,
O=C(NCCc1ccc(Cl)cc1)C1CCN(c2ncccn2)CC1,n,n,n,n,n,x,x,x,x,x,x,
O=C(NC1CCCCC1)C(c1ccc(F)cc1)N(Cc1ccco1)C(=O)Cn1nnc2ccccc21 (stereo not given),n,n,n,n,n,x,x,x,x,x,x,
Cc1cccc(NC(=S)NC(=O)c2oc3ccccc3c2C)n1,n,n,n,n,n,x,x,x,x,x,x,
Cc1nc2ccc(NC(=O)c3ccc(Cl)c(S(=O)(=O)N(C)c4ccccc4)c3)cc2s1,-5.07,n,n,n,n,n,n,-26.5%,n,n,n,
O=c1c2sccc2n(Cc2cc(=O)n3ccccc3n2)c(=O)n1-c1ccccc1,n,n,n,n,n,x,x,x,x,x,x,
Cc1c(O)c(CN2CCCC2)cc2c3c(c(=O)oc12)CCC3,-5,n,n,n,n,-254%,n,-46%,n,n,n,
O=C(C1CCN(CCCc2ccccc2)CC1)N(CCc1ccccc1)Cc1ccccc1,-5.5,n,n,n,n,110%,n,n,86%,68%,x,
SMILES,TRPC6 inhibitor,TRPC4 act,TRPC4 potent,TRPC6 activator,TRPC4 block,HEK293 MPD ctr-2,HEK293 MPD ctr 2-2,TRPC4/MOR mod,TRPC4/MOR inh 2,TRPC6 inh conf,TRPC6 act conf,others
Cc1cc(NS(=O)(=O)c2c(C(=O)N3CCOCC3)c(C)n(C)c2C)ccc1Br,n,n,n,n,n,x,x,x,x,x,x,
Cc1cc([N+](=O)[O-])c(C)cc1-c1ccc(/C=N/n2cnnc2)o1,-5.8,n,n,n,n,-107.5%,n,-23.0%,34.0%,n,n,
Cc1ccc(C)c(OCCCCN2CCNCC2)c1C,-5.6,n,15,n,n,n,n,n,50%,53%,x,
COc1ccc2c(c1)c1ncn(CCN3CCCCC3)c(=O)c1n2C,n,n,n,n,n,x,x,x,x,x,x,
CN1CCN(c2nc3ccccn3c(=O)c2/C=C(\C#N)S(=O)(=O)c2ccc(Cl)cc2)CC1,n,n,n,n,n,x,x,x,x,x,x,
CCN(CC)CCCNc1nc2cc(OC)c(OC)cc2c2nc(-c3cccnc3)nn12,-7.97,n,n,n,n,x,x,x,x,76.7%,n,TRPC4 spec 2=65.0%;TRPC4 spec=-29.5%;HEK293 MPD ctr 2-1=-68.5%;HEK293 MPD ctr-1=-446.0%
Cc1[nH]c2c(Cl)cccc2c(=O)c1CN1CCCCCC1,-5.9,n,n,n,n,-73%,n,-18%,n,n,n,
